# Measurements: ChEMBL document CHEMBL4184147, “Polyphenolic Phytochemicals in Cancer Prevention and Therapy: Bioavailability versus Bioefficacy” (J Med Chem, 2017)
# Legend:
# T47D [1] = assay: Cytotoxicity against human T47D cells assessed as decrease in cell viability after 48 hrs by trypan blue exclusion and LDH release
# [2] = Tmax in mouse at 10 mg/kg, iv by LC-MS/MS method; format: ADME, organism-based; conditions: in vivo
# How it was run: (§1)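 For IV dosing, compound dissolved in DMSO:ethanol (2:1), total volume no more than 30 μL. For oral dosing, compound given in a self-microemulsifying delivery system (60% surfactant, emulsifier OP:Cremophor EL 1:1; 30% PEG 400; 10% ethyl oleate), total volume no more than 100 μL. Plasma levels measured by previously described methods.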
# PANC-1 [3] = assay: Cytotoxicity against human PANC1 cells assessed as cell viability at 34 uM after 48 hrs by MTT assay; format: functional; conditions: PANC-1, 48 h, read-out: Activity
# BXPC-3 [4] = assay: Cytotoxicity against human BxPC3 cells assessed as decrease in cell viability after 48 hrs by MTT assay; format: functional, cell-based; conditions: BXPC-3, 48 h
# NCI-H460 [5] = assay: Cytotoxicity against human NCI-H460 cells assessed as cell viability at 34 uM after 48 hrs by trypan blue exclusion and LDH release; conditions: NCI-H460, 48 h
# A549 [6] = assay: Cytotoxicity against human A549 cells assessed as decrease in cell viability at 20 uM after 48 hrs by SRB method relative to control; format: functional
# U-87 MG [7] = assay: Cytotoxicity against human U87 cells assessed as decrease in cell viability after 48 hrs by trypan blue exclusion and LDH release
# HT-29 [8] = assay: Cytotoxicity against human HT-29 cells assessed as cell viability at 34 uM after 48 hrs by MTT assay; format: functional; conditions: HT-29, 48 h, read-out: Activity
# COLO 201 [9] = assay: Cytotoxicity against human COLO201 cells assessed as cell viability at 34 uM after 48 hrs by trypan blue exclusion and LDH release; conditions: COLO 201, 48 h
# MCF7 = assay: Cytotoxicity against human MCF7 cells assessed as decrease in cell viability at 20 uM after 48 hrs by SRB method relative to control; format: functional
# U-87 MG [10] = assay: Cytotoxicity against human U87 cells assessed as cell viability at 34 uM after 48 hrs by MTT assay; format: functional, U-87MG ATCC; conditions: read-out: Activity
# HT-29 [11] = assay: Cytotoxicity against human HT-29 cells assessed as decrease in cell viability at 20 uM after 48 hrs by SRB method relative to control; format: functional
# NCI-H460 [12] = assay: Cytotoxicity against human NCI-H460 cells assessed as decrease in cell viability after 48 hrs by MTT assay; format: functional, cell-based; conditions: NCI-H460, 48 h
# PANC-1 [13] = assay: Cytotoxicity against human PANC1 cells assessed as decrease in cell viability after 48 hrs by MTT assay; format: functional, cell-based; conditions: PANC-1, 48 h
# [14] = Tmax in mouse at 100 mg/kg, po by HPLC method; format: ADME, organism-based; conditions: in vivo
# How it was run: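 Given orally in a self-microemulsifying delivery system (60% surfactant, emulsifier OP:Cremophor EL 1:1; 30% PEG 400 cosurfactant; 10% ethyl oleate oil), total volume no more than 100 μL. Plasma levels measured by previously described methods.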
# [15] = Cytotoxicity against human MML1 cells assessed as decrease in cell viability after 48 hrs by MTT assay; format: functional, cell-based
# [16] = Plasma concentration in mouse at 100 mg/kg, po at 60 mins by LC-MS/MS method; format: ADME, organism-based
# How it was run: as §1
# MDA-MB-231 [17] = assay: Cytotoxicity against human MDA-MB-231 cells assessed as decrease in cell viability after 48 hrs by trypan blue exclusion and LDH release; conditions: MDA-MB-231, 48 h
# MDA-MB-231 [18] = assay: Cytotoxicity against human MDA-MB-231 cells assessed as cell viability at 34 uM after 48 hrs by MTT assay; format: functional; conditions: MDA-MB-231, 48 h, read-out: Activity
# SK-MEL-2 [19] = assay: Cytotoxicity against human SK-MEL-2 cells assessed as cell viability at 34 uM after 48 hrs by MTT assay; format: functional; conditions: SK-MEL-2, 48 h, read-out: Activity
# COLO 201 [20] = assay: Cytotoxicity against human COLO201 cells assessed as decrease in cell viability after 48 hrs by trypan blue exclusion and LDH release; conditions: COLO 201, 48 h
# A549 [21] = assay: Cytotoxicity against human A549 cells assessed as decrease in cell viability after 48 hrs by trypan blue exclusion and LDH release; conditions: A549, 48 h
# [22] = Cmax in mouse at 100 mg/kg, po by HPLC method; format: ADME, organism-based; set-up: dose 100 mg/kg, route oral; conditions: in vivo
# How it was run: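 For oral dosing, polyphenol was dissolved in a self-microemulsifying delivery system: 60% surfactant (emulsifier OP:Cremophor EL 1:1), 30% cosurfactant (PEG 400) and 10% oil (ethyl oleate). Total volume given was never above 100 μL. Plasma levels were quantified by previously described methods.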
# T47D [23] = assay: Cytotoxicity against human T47D cells assessed as cell viability at 34 uM after 48 hrs by MTT assay; format: functional; conditions: read-out: Activity
# A-375 = assay: Cytotoxicity against human A375 cells assessed as decrease in cell viability at 20 uM after 48 hrs by SRB method relative to control; format: functional
# LN-229 [24] = assay: Cytotoxicity against human LN229 cells assessed as cell viability at 34 uM after 48 hrs by MTT assay; format: functional; conditions: LN-229, 48 h, read-out: Activity
# LN-229 [25] = assay: Cytotoxicity against human LN229 cells assessed as decrease in cell viability after 48 hrs by trypan blue exclusion and LDH release; conditions: LN-229, 48 h
# A549 [26] = assay: Cytotoxicity against human A549 cells assessed as cell viability at 34 uM after 48 hrs by trypan blue exclusion and LDH release; conditions: A549, 48 h
# [27] = Cmax in mouse at 10 mg/kg, iv by LC-MS/MS method; format: ADME, organism-based; set-up: dose 10 mg/kg, route intravenous; conditions: in vivo
# How it was run: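 Mouse iv dosing used polyphenol dissolved in DMSO:ethanol (2:1), with total injected volume never above 30 μL. Plasma levels were measured by previously described methods.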
# SK-MEL-2 [28] = assay: Cytotoxicity against human SK-MEL-2 cells assessed as decrease in cell viability after 48 hrs by MTT assay; format: functional, cell-based; conditions: SK-MEL-2, 48 h
# [29] = Plasma concentration in mouse at 10 mg/kg, iv at 120 mins by LC-MS/MS method; format: ADME, organism-based
# How it was run: as §1
# BXPC-3 [30] = assay: Cytotoxicity against human BxPC3 cells assessed as cell viability at 34 uM after 48 hrs by MTT assay; format: functional; conditions: BXPC-3, 48 h, read-out: Activity
# [31] = Cytotoxicity against human MML1 cells assessed as cell viability at 34 uM after 48 hrs by MTT assay; format: functional; conditions: read-out: Activity
# [32] = Plasma concentration in mouse at 10 mg/kg, iv at 60 mins by LC-MS/MS method; format: ADME, organism-based
# How it was run: as §1
# HT-29 [33] = assay: Cytotoxicity against human HT-29 cells assessed as decrease in cell viability after 48 hrs by trypan blue exclusion and LDH release; conditions: HT-29, 48 h
compound,measurement,setting,value
COc1cc(/C=C/c2ccc(O)cc2)cc(OC)c1 [PTEROSTILBENE],IC50,T47D [1],35 µM
same,Tmax,[2],5 min
same,viability at 34 µM,PANC-1 [3],94%
same,IC50,BXPC-3 [4],31 µM
same,viability at 34 µM,NCI-H460 [5],83%
same,Activity,A549 [6],40%
same,IC50,U-87 MG [7],34 µM
same,viability at 34 µM,HT-29 [8],96%
same,viability at 34 µM,COLO 201 [9],95%
same,Activity,MCF7,25%
same,viability at 34 µM,U-87 MG [10],103%
same,Activity,HT-29 [11],10%
same,IC50,NCI-H460 [12],17 µM
same,IC50,PANC-1 [13],50 µM
same,Tmax,[14],10 min
same,IC50,[15],17 µM
same,concentration at 1 h,[16],< 1 µM
same,IC50,MDA-MB-231 [17],63 µM
same,viability at 34 µM,MDA-MB-231 [18],90%
same,viability at 34 µM,SK-MEL-2 [19],85%
same,IC50,COLO 201 [20],29 µM
same,IC50,A549 [21],26 µM
same,Cmax,[22],25 µM
same,viability at 34 µM,T47D [23],91%
same,Activity,A-375,30%
same,viability at 34 µM,LN-229 [24],98%
same,IC50,LN-229 [25],14 µM
same,viability at 34 µM,A549 [26],81%
same,Cmax,[27],67 µM
same,IC50,SK-MEL-2 [28],17 µM
same,concentration at 2 h,[29],< 1 µM
same,viability at 34 µM,BXPC-3 [30],97%
same,viability at 34 µM,[31],87%
same,concentration at 1 h,[32],15 µM
same,IC50,HT-29 [33],28 µM
